ChEMBL document CHEMBL4339190, “2,6-Disubstituted imidazo[2,1-b][1,3,4]thiadiazole derivatives as potent staphylococcal biofilm inhibitors” (Eur J Med Chem, 2019)

Key:
[1] = test system: Escherichia coli; assay: Antimicrobial activity against Escherichia coli ATCC 25922 assessed as growth inhibition of planktonic forms incubated for 24 hrs; assay type: organism-based; conditions: in vitro
Method in brief: (§1)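 Broth microdilution in tryptic soy broth. Two-fold series 100 to 0.75 μg/mL made from a 1 mg/mL stock in 0.9% NaCl. Inoculum ~10⁶ cfu/mL taken from a 24 h culture, 37 °C 24 h.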

[2] = test system: Staphylococcus aureus; assay: Antibiofilm activity against Staphylococcus aureus ATCC 25923 incubated for 24 hrs by crystal violet-staining based assay; assay type: functional
Method in brief: (§2)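 Biofilm prevention: 0.5 McFarland inoculum (2.5 µL) in 100 µL TSB with 2% w/v glucose, compound present from the start over 100–0.1 µg/mL, 37 °C 24 h. Washed with PBS, stained 0.1% w/v crystal violet 30 min, eluted with 33% v/v acetic acid, read at 570 nm. BIC50 (50% inhibition versus untreated control) derived by linear regression; triplicate, repeated at least twice.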

[3] = test system: Pseudomonas aeruginosa; assay: Antibiofilm activity against Pseudomonas aeruginosa ATCC 15442 incubated for 24 hrs by crystal violet-staining based assay; assay type: functional; method in brief: as §2
[4] = test system: Pseudomonas aeruginosa; assay: Antimicrobial activity against Pseudomonas aeruginosa ATCC 15442 assessed as growth inhibition of planktonic forms incubated for 24 hrs; assay type: organism-based; conditions: in vitro; method in brief: as §1
[5] = test system: Staphylococcus epidermidis; assay: Antimicrobial activity against Staphylococcus epidermidis ATCC 12228 assessed as growth inhibition of planktonic forms incubated for 24 hrs; assay type: organism-based; conditions: in vitro; method in brief: as §1
[6] = test system: Staphylococcus aureus; assay: Antimicrobial activity against Staphylococcus aureus ATCC 25923 assessed as growth inhibition of planktonic forms incubated for 24 hrs; assay type: organism-based; conditions: in vitro; method in brief: as §1
[7] = test system: Staphylococcus epidermidis; assay: Antibiofilm activity against Staphylococcus epidermidis ATCC 12228 incubated for 24 hrs by crystal violet-staining based assay; assay type: functional; method in brief: as §2
[8] = test system: Staphylococcus aureus; assay: Antibiofilm activity against Staphylococcus aureus ATCC 6538 incubated for 24 hrs by crystal violet-staining based assay; assay type: functional; method in brief: as §2
[9] = test system: Escherichia coli; assay: Antibiofilm activity against Escherichia coli ATCC 25922 assessed as inhibition of biofilm formation at 100 ug/ml incubated for 24 hrs by crystal violet-staining based assay; assay type: functional; conditions: ATCC 25922, 24 h
[10] = test system: Staphylococcus aureus; assay: Antimicrobial activity against Staphylococcus aureus ATCC 6538 assessed as growth inhibition of planktonic forms incubated for 24 hrs; assay type: organism-based; conditions: in vitro; method in brief: as §1

## Br.Fc1ccc(-c2cn3nc(-c4c[nH]c5ccccc45)sc3n2)cc1
[1]
  MIC: > 100 µg/mL
[2]
  MBIC50: 15.6 µM
  inhibition: Dose-dependent effect
[3]
  MBIC50: 47.4 µM
  inhibition: Dose-dependent effect
[4]
  MIC: > 100 µg/mL
[5]
  MIC: > 100 µg/mL
[6]
  MIC: > 100 µg/mL
[7]
  MBIC50: 30.8 µM
  inhibition: Dose-dependent effect
[8]
  MBIC50: 13.4 µM
  inhibition: Dose-dependent effect
[9]
  inhibition at 100 µg/mL: < 15%
[10]
  MIC: > 100 µg/mL

## Br.COc1cccc(-c2cn3nc(-c4c[nH]c5ccc(Cl)cc45)sc3n2)c1
[1]
  MIC: > 100 µg/mL
[2]
  MBIC50: 31.6 µM
  inhibition: Dose-dependent effect
[3]
  MBIC50: 29 µM
  inhibition: Dose-dependent effect
[4]
  MIC: > 100 µg/mL
[5]
  MIC: > 100 µg/mL
[6]
  MIC: > 100 µg/mL
[7]
  MBIC50: 32.7 µM
  inhibition: Dose-dependent effect
[8]
  MBIC50: 15.1 µM
  inhibition: Dose-dependent effect
[9]
  inhibition at 100 µg/mL: < 15%
[10]
  MIC: > 100 µg/mL

## Br.COc1ccc(OC)c(-c2cn3nc(-c4cn(C)c5ccc(Br)cc45)sc3n2)c1
[1]
  MIC: > 100 µg/mL
[2]
  MBIC50: 90.8 µM
  inhibition: Dose-dependent effect
[3]
  MBIC50: 28.5 µM
  inhibition: Dose-dependent effect
[4]
  MIC: > 100 µg/mL
[5]
  MIC: > 100 µg/mL
[6]
  MIC: > 100 µg/mL
[7]
  MBIC50: 52.3 µM
  inhibition: Dose-dependent effect
[8]
  MBIC50: 8.9 µM
  inhibition: Dose-dependent effect
[9]
  inhibition at 100 µg/mL: < 15%
[10]
  MIC: > 100 µg/mL

## Br.COc1ccc(OC)c(-c2cn3nc(-c4cn(C)c5ccccc45)sc3n2)c1
[1]
  MIC: > 100 µg/mL
[2]
  MBIC50: 24.3 µM
  inhibition: Dose-dependent effect
[4]
  MIC: > 100 µg/mL
[5]
  MIC: > 100 µg/mL
[6]
  MIC: > 100 µg/mL
[7]
  MBIC50: 25 µM
  inhibition: Dose-dependent effect
[8]
  MBIC50: 3.6 µM
  inhibition: Dose-dependent effect
[9]
  inhibition at 100 µg/mL: < 15%
[10]
  MIC: > 100 µg/mL

## O=[N+]([O-])c1ccc(-c2cn3nc(-c4c[nH]c5ccc(Br)cc45)sc3n2)cc1
[1]
  MIC: > 100 µg/mL
[2]
  MBIC50: 23.9 µM
  inhibition: Dose-dependent effect
[3]
  MBIC50: 43.3 µM
  inhibition: Dose-dependent effect
[4]
  MIC: > 100 µg/mL
[5]
  MIC: > 100 µg/mL
[6]
  MIC: > 100 µg/mL
[7]
  MBIC50: 19.1 µM
  inhibition: Dose-dependent effect
[8]
  MBIC50: 27 µM
  inhibition: Dose-dependent effect
[9]
  inhibition at 100 µg/mL: < 15%
[10]
  MIC: > 100 µg/mL

## Cn1cc(-c2nn3cc(-c4ccc(C(F)(F)F)cc4)nc3s2)c2cc(Cl)ccc21
[1]
  MIC: > 100 µg/mL
[4]
  MIC: > 100 µg/mL
[5]
  MIC: > 100 µg/mL
[6]
  MIC: > 100 µg/mL
[10]
  MIC: > 100 µg/mL

## Br.Cn1cc(-c2nn3cc(-c4ccc(C(F)(F)F)cc4)nc3s2)c2cc(Br)ccc21
[1]
  MIC: > 100 µg/mL
[4]
  MIC: > 100 µg/mL
[5]
  MIC: > 100 µg/mL
[6]
  MIC: > 100 µg/mL
[10]
  MIC: > 100 µg/mL

## Br.COc1cccc(-c2cn3nc(-c4cn(C)c5ccc(Br)cc45)sc3n2)c1
[1]
  MIC: > 100 µg/mL
[2]
  MBIC50: 16 µM
  inhibition: Dose-dependent effect
[3]
  MBIC50: 26.3 µM
  inhibition: Dose-dependent effect
[4]
  MIC: > 100 µg/mL
[5]
  MIC: > 100 µg/mL
[6]
  MIC: > 100 µg/mL
[7]
  MBIC50: 63.8 µM
  inhibition: Dose-dependent effect
[8]
  MBIC50: 12.4 µM
  inhibition: Dose-dependent effect
[9]
  inhibition at 100 µg/mL: < 15%
[10]
  MIC: > 100 µg/mL
